# Source: ChEMBL document CHEMBL4020827, “Targeting Multiple Effector Pathways in Pancreatic Ductal Adenocarcinoma with a G-Quadruplex-Binding Small Molecule” (J Med Chem, 2018)
# Tests used:
# [1] = tested on: MIA PaCa-2; test: Antitumor activity against human MIAPaCa2 cells xenografted in CD-1 nude mouse assessed as change in tumor volume at 15 mg/kg, iv administered twice weekly for 4 weeks measured on day 62 relative to control; format: functional
# Method in brief: (§1)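 Female CD-1 nude mice (2-3 months, 20−25 g) given 5 x 10^6 MIA PaCa-2 cells subcutaneously in right flank with Matrigel; dosing began once tumors were established (approx. 13 days, mean 0.05 cm3). Eight mice/group, IV in saline twice weekly for 28 days (8 doses) against a saline group. Tumors measured by calliper (length × width × height × π/6), with body weight. Student's t test.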
# [2] = tested on: BXPC-3; test: Growth inhibition of human BxPC3 cells after 96 hrs by SRB assay; format: functional, cell-based; settings: BXPC-3, 96 h
# Method in brief: (§2)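 Cell lines kept at 37 °C, 5% CO2 in medium with 10% FBS and 2 mM L-glutamine. Compound dissolved in water, filter-sterilised, 10 mM stock diluted into media. Growth read by 96 h sulforhodamine B assay, absorbance at 540 nm. IC50 taken from mean absorbance per concentration as % of untreated wells, >3 individual determinations with standard deviations.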
# [3] = tested on: MIA PaCa-2; test: Antitumor activity against human MIAPaCa2 cells xenografted in CD-1 nude mouse assessed as change in tumor volume at 15 mg/kg, iv administered twice weekly for 4 weeks measured on day 29 relative to control; format: functional; method in brief: as §1
# [4] = tested on: CAPAN-1; test: Growth inhibition of human Capan1 cells after 96 hrs by SRB assay; format: functional, cell-based; settings: CAPAN-1, 96 h; method in brief: as §2
# [5] = Binding affinity to 5'-FAM/3'-TAMRA labeled BCL2 promoter G-quadruplex DNA (unknown origin) assessed as change in melting temperature at 1 uM by FRET assay
# Method in brief: (§3)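 FRET melting with FAM/TAMRA dual-labelled oligonucleotides at 400 nM, annealed at 95 °C for 10 min in 60 mM potassium cacodylate pH 7.4 and slowly cooled. Ligand final 1 μM; solution contains 50 mM K+. Fluorescence read every 0.5 °C over 30–100 °C with 30 s hold, excitation 450–495 nm and emission 515–545 nm. ΔTm from curve fitting, triplicate measurements.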
# [6] = Binding affinity to 5'-FAM/3'-TAMRA labeled T-loop duplex DNA (unknown origin) assessed as change in melting temperature at 1 uM by FRET assay; method in brief: as §3
# [7] = Toxicity in iv dosed CD-1 nude mouse assessed as death measured up to 72 hrs; format: organism-based; settings: in vivo
# Method in brief: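 CD1 nude mice, two per group, given single IV doses in saline (10, 20, 30, 35, 40, 45, 50 and 60 mg/kg), with repeat dosing weekly. Watched for adverse effects for up to 72 h. Tolerated dose taken as highest cohort in which all mice survived without observed ill-effects.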
# [8] = tested on: A549; test: Growth inhibition of human A549 cells after 96 hrs by SRB assay; format: functional, cell-based; settings: A549, 96 h; method in brief: as §2
# [9] = Binding affinity to 5'-FAM/3'-TAMRA labeled HSP90A promoter G-quadruplex DNA (unknown origin) assessed as change in melting temperature at 1 uM by FRET assay
# Method in brief: (§4)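 FRET melting of FAM/TAMRA dual-labelled promoter G4 oligonucleotides, 400 nM, annealed at 95 °C for 10 min in 60 mM potassium cacodylate (pH 7.4) then cooled to RT. Ligand at 1 μM in solution with 50 mM K+. Fluorescence (ex 450–495, em 515–545 nm) read every 0.5 °C over 30–100 °C with a 30 sec hold per step. ΔTm from curve fitting; triplicate measurements.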
# [10] = Binding affinity to 5'-FAM/3'-TAMRA labeled HSP90B promoter G-quadruplex DNA (unknown origin) assessed as change in melting temperature at 1 uM by FRET assay; method in brief: as §3
# [11] = Binding affinity to 5'-FAM/3'-TAMRA labeled KRAS21 promoter G-quadruplex DNA (unknown origin) assessed as change in melting temperature at 1 uM by FRET assay; method in brief: as §4
# [12] = Binding affinity to 5'-FAM/3'-TAMRA labeled KRAS32 promoter G-quadruplex DNA (unknown origin) assessed as change in melting temperature at 1 uM by FRET assay; method in brief: as §4
# [13] = Selectivity index, ratio of IC50 for human WI38 cells to IC50 for human MIAPaCa2 cells; format: functional
# Method in brief: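 SRB growth-inhibition assay over 96 h with compounds dissolved in water; cells grown in 10 % FBS at 37 °C, 5% CO2. Absorbance at 540 nm as a percentage of untreated wells gives the IC50. Values are averages of >3 determinations, with the ratio taken as WI-38 IC50 over MIA PaCa-2 IC50.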
# [14] = tested on: MIA PaCa-2; test: Growth inhibition of human MIAPaCa2 cells after 96 hrs by SRB assay; format: functional, cell-based; settings: MIA PaCa-2, 96 h; method in brief: as §2
# [15] = species on record: Homo sapiens; test: Binding affinity to 5'-FAM/3'-TAMRA labeled human telomeric F21T G-quadruplex DNA assessed as change in melting temperature at 1 uM by FRET assay; method in brief: as §3
# [16] = Binding affinity to 5'-FAM/3'-TAMRA labeled human telomeric F21T G-quadruplex DNA by fluorescence anisotropy titration method
Compound,Activity [1],IC50 [2],Activity [3],IC50 [4],ΔTm [5],ΔTm [6],MTD at 72 h [7],IC50 [8],ΔTm [9],ΔTm [10],ΔTm [11],ΔTm [12],Ratio IC50 [13],IC50 [14],ΔTm [15],Kd [16]
Nc1ccn([C@@H]2O[C@H](CO)[C@@H](O)C2(F)F)c(=O)n1 [GEMCITABINE],-61.7%,6 nM,-66.7%,19 nM,–,–,–,–,–,–,–,–,–,–,–,–
CN1CCN(CCCNc2cc3c4c(c(NCCCN5CCN(C)CC5)cc5c4c2C(=O)N(CCCN2CCOCC2)C5=O)C(=O)N(CCCN2CCOCC2)C3=O)CC1,-56.7%,–,-66.7%,–,26.4 °C,4.9 °C,25 mg/kg,19 nM,33.1 °C,28.6 °C,22.5 °C,19.8 °C,21,11 nM,26.6 °C,20 nM
